From article PMC10189352 (Molecular Therapy. Nucleic Acids, 2023)

Experiments:
SW-480 cells = test: Colony formation of adherent cancer cells; assay type: cell-based, human; conditions: dose-dependent; after 5 days of treatment
human AML cells = test: Methylcellulose-based colony formation of human AML cells; assay type: cell-based; conditions: semi-solid methylcellulose (Figure 3E)
MYC = test: Western blot of MYC protein in murine AML cells; assay type: cell-based; conditions: murine MLL-AF9, Nras^G12D AML cells, 6 h, RVX-208 1 μM, OTX-015 1 μM, candidates 10 μM
In short: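 Whole-cell lysates were prepared after the 6 h treatment and probed for MYC by western blot. DMSO-treated cells were the vehicle control.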

AsPC-1 cells = test: Colony formation of adherent cancer cells; assay type: cell-based, human; conditions: dose-dependent; after 5 days of treatment
[1] = test system: murine AML cells expressing Myc cDNA; test: Ectopic Myc cDNA expression rescue in murine AML cells; assay type: cell-based; conditions: murine AML cells transduced with Myc cDNA MSCV retrovirus
[2] = test system: human leukemia cell lines; test: Proliferation assay of human leukemia cell lines; assay type: cell-based; conditions: 48 h, normalized to DMSO-treated cells
In short: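 Human leukemia cell lines were grown with test compound. Proliferation rate was normalised to DMSO-treated cells; n = 3, mean ± SEM.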

c-Kit surface expression = test: Flow cytometric analysis of c-Kit in murine AML cells; assay type: cell-based; conditions: 48 h, flow cytometry
[3] = test system: BRD4 occupancy at e1-e5 Myc enhancers; test: BRD4 ChIP-qPCR at Myc enhancers in murine AML cells; assay type: cell-based
[4] = test system: MLL-AF9;Nras^G12D AML cells; test: Propidium iodide staining of murine AML cells; assay type: cell-based; conditions: 48 h (Figure 3D)
PDA organoids = test: PDA organoid growth; assay type: cell-based, mouse; conditions: 24, 48, and 72 h, light microscopy; CellTiter Glo-3D
In short: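 PDA organoids were treated with test compound or DMSO and imaged by light microscopy at 24, 48 and 72 h. Growth was quantified with CellTiter-Glo 3D. Data are shown as mean ± SEM, and p-values came from Student's t test.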

Hexim1 mRNA = test: RT-qPCR of Hexim1 in murine AML cells; assay type: cell-based; conditions: 6 h treatment
[5] = test system: murine AML cells (MLL-AF9; Nras^G12D); test: RNA-seq and GSEA in murine AML cells; assay type: cell-based; conditions: RNA-seq; for mRNA levels of JQ1-rapid target genes (n = 50): relative to DMSO
BRD4 chromatin occupancy = test: BRD4 ChIP-seq in murine AML cells; assay type: cell-based; conditions: regions enriched with H3K27ac
[6] = test system: BD2 vs BD1 of BET proteins; conditions: approximately; cited from earlier work
[7] = test system: RNA polymerase II chromatin occupancy; test: RNA Pol II ChIP-seq in murine AML cells; assay type: cell-based; conditions: BRD4-occupied sites

Compound	clonogenic growth of SW-480 cells (SW-480 cells)	ability to form colonies on methylcellulose (human AML cells)	MYC protein expression (MYC)	clonogenic growth of AsPC-1 cells (AsPC-1 cells)	effect of ectopic Myc expression on drug sensitivity [1]	anti-proliferative activity in K562, NOMO-1, JURKAT, and HL-60 [2]	anti-proliferative activity in MV4-11, KASUMI-1, MOLM-13, and THP-1 [2]	c-Kit surface expression (c-Kit surface expression)	BRD4 occupancy at e1-e5 Myc enhancers [3]	proliferation of leukemia cells [4]	PDA organoid growth (PDA organoids)	increase of Hexim1 mRNA expression (Hexim1 mRNA) [fold]	LSC signature genes (GSEA) [5]	mRNA levels of JQ1-rapid target genes (n = 50) [5]	expression of genes close to the BBC1115-sensitive 330 regions (GSEA) ([5]; vs DMSO)	BRD4 chromatin occupancy (ChIP-seq) (BRD4 chromatin occupancy)	stronger binding affinity toward BD2 than BD1 [6]	RNA Pol II chromatin binding (ChIP-seq) [7]
Cc1sc2c(c1C)C(c1ccc(Cl)cc1)=N[C@@H](CC(=O)Nc1ccc(O)cc1)c1nnc(C)n1-2 [OTX-015, birabresib]	markedly inhibit clonogenic growth	substantially suppressed	downregulated MYC protein levels	markedly inhibit clonogenic growth	ectopic Myc expression conferred resistance	minimal sensitivity	broad growth-suppressive effect	downregulated c-Kit	impaired the occupancy of BRD4 at the e1-e5 Myc enhancers	inhibited the proliferation of leukemia cells	attenuated PDA organoid growth	> 20	significantly suppressed the LSC signature genes	strongly downregulated all JQ1-rapid targets	significantly downregulated			
COc1cc(OC)c2c(=O)[nH]c(-c3cc(C)c(OCCO)c(C)c3)nc2c1 [RVX-208, apabetalone]			only modestly affected MYC protein expression						negligible effect on the BRD4 occupancy at e1-e5		but not RVX-208, attenuated PDA organoid growth		insignificant	downregulated some but not all JQ1-rapid targets		negligible	10- to 100 fold	negligible
